Compounds with a hit are over-represented: about 1.8% of the library has one in this group of screens.
M5 PAM: human M5 muscarinic receptor positive allosteric modulators, primary screen, CHO-K1 cells, Fluo-8 calcium fluorescence. Muscarinic acetylcholine receptor M5 (Homo sapiens), P08912. CHO-K1 hM5, ACh EC20 PAM; 0% = ACh EC20, 100% = ACh EC100. activation, % at 3 µM. 0.3% of 360,000 active. AID 624038, 2012;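 active means activation above the run cutoff, the mean activation of all test compounds plus 3 SD, cut at about 18% in these data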
Target sequence (P08912 whole entry, looked up): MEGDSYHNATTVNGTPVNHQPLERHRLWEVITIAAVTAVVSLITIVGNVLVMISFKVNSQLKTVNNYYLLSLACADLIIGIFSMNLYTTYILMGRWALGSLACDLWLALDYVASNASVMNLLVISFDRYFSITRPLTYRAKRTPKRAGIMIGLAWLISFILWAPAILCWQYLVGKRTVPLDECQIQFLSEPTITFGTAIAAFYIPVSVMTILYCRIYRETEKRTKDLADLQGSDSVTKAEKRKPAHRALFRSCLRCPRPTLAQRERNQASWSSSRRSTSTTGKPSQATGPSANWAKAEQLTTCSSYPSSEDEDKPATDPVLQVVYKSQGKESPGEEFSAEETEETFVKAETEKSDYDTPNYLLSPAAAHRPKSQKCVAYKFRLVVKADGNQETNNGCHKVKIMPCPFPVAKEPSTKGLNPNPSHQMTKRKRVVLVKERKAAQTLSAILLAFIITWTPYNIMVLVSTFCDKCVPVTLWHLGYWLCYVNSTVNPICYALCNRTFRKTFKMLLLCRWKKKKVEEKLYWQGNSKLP
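Test system: CHO-K1 hM5 cells / Doses: single-point, 3 µM nominal / Times: Post-acetylcholine fluorescence recording 140 s / Technique: Fluo-8 calcium fluorescence / Measure: Max/basal fluorescence ratio as % of EC20–EC100 ACh window / Benchmarks: low control EC20 acetylcholine (0%), high control EC100 acetylcholine (100%) / Replicates: one well per compound, no replicates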
CHRM5 agonist: human M5 muscarinic receptor agonists, primary screen, CHO-K1 cells, Fluo-8 calcium fluorescence. Muscarinic acetylcholine receptor M5 (Homo sapiens), P08912. AID 624037, 2012. CHO-K1 hM5 cells; 0% DMSO wells, 100% maximal acetylcholine response. activation, % at 3 µM. 0.19% of 360,000 active;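 active means activation above the run's mean over test compounds plus 3 SD, cut at about 23% in these data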;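 further: signal is peak over basal fluorescence ratio across the kinetic read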
CHRM4 PAM: human M4 muscarinic receptor positive allosteric modulators, primary screen, CHO-K1 cells, Fluo-8 calcium fluorescence | activation, % at 3 µM | Muscarinic acetylcholine receptor M4 (Homo sapiens), P08173 | CHO-K1 hM4/Gqi5, ACh EC20; 0% = ACh EC20, 100% = maximal ACh | AID 624126, 2012 | 0.4% of 360,000 active;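 active means activation above its plate's cutoff, the mean activation of sample wells plus 3 SD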
M4 ag: human M4 muscarinic receptor agonists, primary screen, CHO-K1 cells, Fluo-8 calcium fluorescence | CHO-K1 hM4/Gqi5; vehicle 0%, full acetylcholine response 100% | activation, % at 3 µM | 0.14% of 360,000 active | AID 624127, 2012;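 active means activation above the run mean over all test wells plus 3 SD, cut at about 32% in these data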;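 further: peak over basal fluorescence ratio per well then scaled between controls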
M5 antag: human M5 muscarinic receptor antagonists, primary screen, CHO cells, Fluo-8 calcium fluorescence; Muscarinic acetylcholine receptor M5 (Homo sapiens), P08912; AID 624040, 2012; CHO-hM5 cells, ACh EC80; inhibition, % at 3 µM; 0.59% of 360,000 active;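 active means inhibition above a per-plate cutoff, the mean of that plate's test compounds plus 3 SD, cut at about 27% in these data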
M4 antag: human M4 muscarinic receptor antagonists, primary screen, CHO cells, Fluo-8 calcium fluorescence; inhibition, % at 3 µM; 0.73% of 360,000 active; CHO-hM4 cells, ACh EC80; Muscarinic acetylcholine receptor M4 (Homo sapiens), P08173; AID 624125, 2012;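 active means inhibition above its plate's cutoff, the mean inhibition of sample wells plus 3 SD, cut at about 27% in these data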
Large screens that a line does not name were inactive; ! = a repeat was not active.

O=C(NCCOc1ccccc1)c1ccccc1[N+](=O)[O-]	none
COc1cc(F)ccc1-c1cc(C(=O)NCc2ccc(C(F)(F)F)cc2)[nH]n1	none
CCOC(=O)N1CCN(C(=O)c2cc(C)no2)CC1	none
COCCNC(=O)C1(C)CCCN(C(=O)c2ccccc2F)C1 (stereo unspecified)	none
CCc1nc2ccc(C(=O)Nc3cccc(OCC(=O)N(C)C)c3)cn2c1N(C)Cc1cc2ccccc2s1	M5 antag 33, M4 antag 34
COc1cc(C2NC(=O)N(C)C(C)=C2C(=O)OCc2ccccc2)cc(Br)c1O (stereo unspecified)	CHRM4 PAM 14
O=C(NCC(=O)N(Cc1ccccc1)C(C(=O)NC1CCCC1)c1cccnc1)c1ccco1 (stereo unspecified)	CHRM4 PAM 18.0
CCCCS(=O)(=O)/C=C\C=C/S(=O)(=O)CCCC	M4 antag 37.2
COc1cc(CN2CCC(C(=O)NC(c3ccc(-c4ccccc4)cc3)c3cnccn3)CC2)cc(OC)c1 (stereo unspecified)	none
COc1ccccc1CNC(=O)c1cc(C(=O)CC(C)C)c[nH]1	none
CC(C)Sc1cc(N2CCOCC2)nc(-c2ccccc2)n1	CHRM4 PAM 32
COc1ccc(CNC(=O)N[C@H](C(=O)O)C(C)C)cc1OC	none
CNC(=O)c1ccc(NC(=O)C2CCN(S(=O)(=O)c3cccc(C(F)(F)F)c3)CC2)cc1	M5 PAM 19
COc1ccc2c(c1OC)C(=O)N1C2SC[C@H]1C(=O)NC1CCCCC1 (stereo partly specified)	CHRM5 agonist 38
CN1CCN(CC/C=C2/c3ccccc3Sc3ccc(S(=O)(=O)N(C)C)cc32)CC1	none
CCC(Oc1ccccc1)C(=O)NCc1ccc(S(N)(=O)=O)cc1 (stereo unspecified)	CHRM4 PAM 20
O=S(=O)(Nc1cccc2cccnc12)c1ccc(S(=O)(=O)N2CCCC2)cc1	M4 antag 31
O=[N+]([O-])c1cc(Cl)cc(/C=N/n2cnnc2)c1O	M5 PAM 24.7
CCn1c(N)c(C(=O)NCCOC)sc1=S	none
CC(C)n1cc(/C(N)=N/O)c(=O)n(Cc2ccccc2)c1=O	M5 PAM 39, CHRM4 PAM 13
COc1cc(C2Nc3cc(Cl)c(S(N)(=O)=O)cc3S(=O)(=O)N2)cc(OC)c1OC (stereo unspecified)	CHRM4 PAM 24
c1ccc(CNc2ncnc3sccc23)cc1	M5 antag 39.8
COc1ccc(C(C(=O)OCCN(C)C)c2ccccc2)cc1 (stereo unspecified)	none
O=C(N/N=C/c1ccccc1)C(=O)N/N=C/c1ccccc1	none
N#CC(=C1C=CC(=NO)C(Cl)=C1)c1ccc(Cl)cc1	M4 antag 39
CCCS(=O)(=O)N1CCC(C(=O)N2CCCC2)CC1	M5 PAM 21
CC(C)C(=O)Nc1cccc(-c2nc3ncccc3o2)c1	none
CCN(CC)S(=O)(=O)c1ccc(C(=O)N2CCN(C(=O)c3ccco3)CC2)cc1	none
CCOC(=O)c1c(NC(=O)CSc2nnc(-c3ccco3)o2)sc(C)c1C	CHRM4 PAM 36.5
Cc1csc(/C(=N\O)c2csc(C)n2)n1	CHRM4 PAM 20.6
O=C1C[C@H]2CCCCC(=O)N3CC[C@@H](C1)[C@@H]23	none
O=C(c1c[nH]c(C(=O)C(Cl)(Cl)Cl)c1)c1ccc(F)cc1F	M5 antag 27.5
CCOC(=O)C(=O)Nc1ccc(OCc2ccccc2)cc1	none
O=C(OCCN1CCCC1)C1(c2ccccc2)CCCC1	M5 antag 99, M4 antag 94
CC1CCCC(NC(=O)COC(=O)c2ccc([N+](=O)[O-])o2)C1C (stereo unspecified)	none
Cc1cc2c(c(=O)n1Cc1ccco1)C(c1cccnc1)C(C#N)=C(N)O2 (stereo unspecified)	CHRM4 PAM 29.9
Cc1ccc(CN2CCNC(=O)C2CC(=O)N(C)C(C2CC2)C2CC2)o1 (stereo unspecified)	none
O=C(O)c1nn(CCSc2ccccc2F)c(=O)c2ccccc12	none
O=C1C=CC2C3C(=O)N(c4ccccc4)C(=O)C3C1N2Cc1ccccc1 (stereo unspecified)	M4 antag 31
COc1nc(-c2ccc(C)cc2)ccc1-c1noc(-c2ccco2)n1	M5 PAM 28
CC(=O)[C@@]1(O)Cc2c(O)c3c(c(O)c2[C@H](O[C@H]2C[C@H](N)[C@H](O)[C@H](C)O2)C1)C(=O)c1ccccc1C3=O	CHRM5 agonist 26, M4 ag 36
O=c1/c(=C\c2ccc(O)cc2)sc2nc(-c3ccccc3)c(-c3ccccc3)n12	none
COC(=O)C(NC(=O)C(CC(C)C)NC(=O)C1CCC(C)CC1)C(C)C (stereo unspecified)	M5 PAM 35.6, M5 antag 36.0
Cn1nnc2cc(NC(=O)Nc3cccc(C(F)(F)F)c3)ccc21	none
Clc1ccc2oc(SCc3cccnc3)nc2c1	none
O=C(C=Cc1ccccc1)c1cccs1	none
O=C(CN1CCCC1)N1c2ccccc2C=Cc2ccccc21	M5 antag 49, M4 antag 51
O=C(c1ccc(F)cc1)n1c(NCc2ccccc2)n[nH]c1=S	none
COc1ccc(CCNC(=O)c2ccc(S(=O)(=O)N3CCCCC3)cc2)cc1	none
CC[n+]1ccccc1/C=C/c1ccc(N(C)C)cc1	none
S=c1[nH]nc(Cc2ccccc2)n1Cc1ccco1	M5 antag 33, M4 antag 68
Cc1ccccc1-c1nnn(CC(=O)Nc2ccc3c(c2)OCCO3)n1	none
C/C(=N\NC(=O)c1ccc(Cl)cc1)c1cccs1	CHRM4 PAM 22.1
C/C(=N\NC(=O)CO/N=C(\C)c1cccs1)c1ccc(N)cc1	M4 antag 28.6
COC(=O)c1c(-c2ccncc2)csc1NC(=O)c1ccoc1C	CHRM4 PAM 48, M4 antag 32
CCc1ncc(CN2CCCC(C(=O)Nc3ccc(-c4cscn4)cc3)C2)cn1 (stereo unspecified)	none
CCOC(=O)/C(=C/c1c2ccccc2cc2ccccc12)NC(=O)c1ccccc1	none
S=C(Nc1ccccc1Cl)NC1CCN(Cc2ccccc2)CC1	none
O=[N+]([O-])c1cccc(N(CC2CO2)S(=O)(=O)c2ccccc2)c1 (stereo unspecified)	none
COC(=O)CCCC1=CC2=CC(=O)C(C)(OC(=O)c3cccs3)C(=O)C2=CN1c1ccc(OC)cc1 (stereo unspecified)	M4 antag 27
CC(C)(C)N1C(=O)c2ccccc2NC(=O)N1Cc1ccc(Br)cc1	none
Cc1cccc(NS(=O)(=O)c2cc(OCC(N)=O)c(C)cc2Cl)c1	CHRM5 agonist 27.5
Cc1cccc(C(=O)NNS(=O)(=O)c2ccccc2[N+](=O)[O-])c1	CHRM4 PAM 28
